# Data reported in PMC5884119 (Journal of medicinal chemistry, 2017).
# Key:
# [1] = system: panel of Gram-positive and Gram-negative bacteria; experiment: Antimicrobial activity against the whole panel; format: cell-based; conditions: for antimicrobial activity against the tested strains (in words): statement in text over the panel of strains; for MIC: read-out: MICs across the tested strains
# [2] = system: P. aeruginosa (ATCC 27853); experiment: MIC against P. aeruginosa; format: cell-based, Pseudomonas aeruginosa
# [3] = system: MRSA-induced lung inflammation; experiment: Rat MRSA pneumonia model, lung pathology; format: in vivo
# In short: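 Rats (n = 6 per group) inoculated intratracheally with 100 µL MRSA suspension. After 24 h (day 0), test compound 10 mg/kg given by intravenous tail-vein injection. Lung bacterial counts taken on days 3 and 5. Lung inflammation assessed by hematoxylin and eosin staining of lung tissue.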
# [4] = Hemolytic activity; format: cell-based
# [5] = system: MRSA; experiment: Fluorescence microscopy; format: cell-based, Staphylococcus aureus
# [6] = system: Pseudomonas aeruginosa; conditions: cited from earlier work
# [7] = system: E. coli; experiment: Fluorescence microscopy; format: cell-based, Escherichia coli
# In short: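 Test compound at 5 µg/mL applied to E. coli for 2 h, with untreated cells as controls. Cells stained with DAPI or with propidium iodide, a membrane-impermeant DNA intercalator that fluoresces red only when membranes are disrupted. Membrane damage assessed by fluorescence microscopy.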
# [8] = system: MRSA; experiment: Drug resistance study; format: cell-based, Staphylococcus aureus; conditions: incubated at half of MIC overnight, after 14 passages
# [9] = system: E. coli; experiment: Time-kill study, E. coli; format: cell-based, Escherichia coli
# [10] = system: MRSA; experiment: Time-kill study, MRSA; format: cell-based, Staphylococcus aureus
# [11] = system: ovarian cancer cells (C13); experiment: Cytotoxicity toward ovarian cancer cells; format: cell-based
# [12] = even at 100 µg/mL, same experiment (Figure S2)
compound,measurement,setting,value
"CCCCCCCCCC(=O)N[C@@H](CCCCN)CN1CC(=O)N(C2CCCCC2)C1=O [Compound 9, (S)-N-(6-Amino-1-(3-cyclohexyl-2,4-dioxoimidazolidin-1-yl)-hexan-2-yl)decanamide]",antimicrobial activity against the tested strains (in words),[1],starts to show activity toward a few bacterial strains
"CCCCCCCCCC(=O)N[C@@H](CCCCN)CN1CC(=O)N(CC)C1=O [Compound 1, (S)-N-(6-Amino-1-(3-ethyl-2,4-dioxoimidazolidin-1-yl)hexan-2-yl)decanamide]",antimicrobial activity against the tested strains (in words),[1],did not exhibit any activity
"CCCCCCCCCCCCCCCC(=O)N[C@@H](CCCCN)CN1CC(=O)N(CC)C1=O [Compound 4, (S)-N-(6-Amino-1-(3-ethyl-2,4-dioxoimidazolidin-1-yl)hexan-2-yl)palmitamide]",activity toward P. aeruginosa (in words),[2],abolished
"CN[C@H](CC(C)C)C(=O)N[C@H]1C(=O)N[C@@H](CC(N)=O)C(=O)N[C@H]2C(=O)N[C@H]3C(=O)N[C@H](C(=O)N[C@H](C(=O)O)c4cc(O)cc(O)c4-c4cc3ccc4O)[C@H](O)c3ccc(c(Cl)c3)Oc3cc2cc(c3O[C@@H]2O[C@H](CO)[C@@H](O)[C@H](O)[C@H]2O[C@H]2C[C@](C)(N)[C@H](O)[C@H](C)O2)Oc2ccc(cc2Cl)[C@H]1O [vancomycin, reference compound]",lung inflammation (H&E staining),[3]; day not given,some alleviation of this condition
"CCCCCCCCCC(=O)N[C@@H](CCCCN)CN1CC(=O)N(CCCC)C1=O [Compound 5, (S)-N-(6-Amino-1-(3-butyl-2,4-dioxoimidazolidin-1-yl)hexan-2-yl)decanamide]",antimicrobial activity against the tested strains (in words),[1],does not have any antimicrobial activity
"CCCCCCCCCC(=O)N[C@@H](CCCCN)CN1CC(=O)N(C23CC4CC(CC(C4)C2)C3)C1=O [Compound 13, N-((S)-1-(3-((3R,5R,7R)-Adamantan-1-yl)-2,4-dioxoimidazolidin-1-yl)-6-aminohexan-2-yl)decanamide]",HC50,[4],125 µg/mL
same,antimicrobial activity against the tested strains (in words),[1],decent activity across the panel of bacteria
"O=C1CN(/N=C/c2ccc([N+](=O)[O-])o2)C(=O)N1 [Compound 26, nitrofurantoin, reference compound]",membrane-disruption activity,[5]; [12],did not show any membrane-disruption activity
same,activity toward P. aeruginosa (in words),[2],failed to show any activity
same,not active up to (concentration),[6],> 100 µg/mL
same,membrane-disruption activity,[7]; [12],did not show any membrane-disruption activity
same,MIC,[1],6.25 to 25 µg/mL
"CCCCCCCCCCCC(=O)N[C@@H](CCCCN)CN1CC(=O)N(c2cccc(Cl)c2)C1=O [Compound 22, (S)-N-(6-Amino-1-(3-(3-chlorophenyl)-2,4-dioxoimidazolidin-1-yl)hexan-2-yl)dodecanamide]",MIC after serial passage (resistance development),[8],remained virtually unchanged
same,membrane damage (DAPI and PI staining),"[5]; MRSA, 5 µg/mL, 2 h",damaged
same,time to complete eradication,[9]; 4.0 µg/mL (4× MIC),60 min
same,time to complete eradication,[9]; 25 µg/mL,30 min
same,time to complete eradication,[9]; 50 µg/mL,30 min
same,lung inflammation (H&E staining),[3]; day 3,only mild inflammation was observed
same,lung inflammation (H&E staining),[3]; day 5,virtually matched normal conditions
same,membrane damage (DAPI and PI staining),"[7]; E. coli, 5 µg/mL, 2 h",damaged
same,time to complete eradication,[10]; 2.0 µg/mL (4× MIC),60 min
same,time to complete eradication,[10]; 25 µg/mL,10 min
same,IC50,[11],90 µg/mL
same,MIC,[1],< 1 µg/mL
"CCCCCCCCCCCC(=O)N[C@@H](Cc1ccccc1)CN1CC(=O)N(c2cccc(Cl)c2)C1=O [Compound 25, (S)-N-(1-(3-(3-Chlorophenyl)-2,4-dioxoimidazolidin-1-yl)-3-phenylpropan-2-yl)dodecanamide]",antimicrobial activity against the tested strains (in words),[1],failed to show any antimicrobial activity
